Source: publication PMC12166256 (Clinical Pharmacology and Therapeutics, 2025)

Assay: SAD study: safety and tolerability
Type: in vivo, human
Conditions: for Abdominal pain TEAE, events / Abdominal pain TEAE, participants / Any event TEAE, events / Any event TEAE, participants / Diarrhea TEAE, events / Diarrhea TEAE, participants / Dysgeusia TEAE, events / Dysgeusia TEAE, participants / Gastrointestinal disorders TEAE, events / Gastrointestinal disorders TEAE, participants / Headache TEAE, events / Headache TEAE, participants / Hypoaesthesia oral TEAE, events / Hypoaesthesia oral TEAE, participants / Infections and infestations TEAE, events / Infections and infestations TEAE, participants / Insomnia TEAE, events / Insomnia TEAE, participants / Nasopharyngitis TEAE, events / Nasopharyngitis TEAE, participants / Nervous system disorders TEAE, events / Nervous system disorders TEAE, participants / Psychiatric disorders TEAE, events / Psychiatric disorders TEAE, participants / Rash TEAE, events / Rash TEAE, participants / Skin and subcutaneous tissue disorders TEAE, events / Skin and subcutaneous tissue disorders TEAE, participants / Tooth infection TEAE, events / Tooth infection TEAE, participants: N = 6
In short: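 Healthy males aged 18–55 with BMI 18–30 kg/m² were followed through dosing and a 6–8-day follow-up. Checks: physical examination, clinical laboratory tests, vital signs and 12-lead ECG, with adverse events coded in MedDRA. Events of special interest: ALT ≥2×ULN, QTcF ≥500 ms, Grade ≥2 photosensitivity, symptomatic overdose. Treatment-emergent events were summarised descriptively by organ class, preferred term and dose level for all exposed participants.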

CN1C(=O)c2cccc(OC(F)F)c2[C@H]2C[C@@H]1c1nc3ccc(-c4cnc(C5(N)CCC5)nc4)cc3n12 [Balinatunfib]
Grade ≥ 3 TEAE, treatment-emergent SAEs, TEAEs leading to discontinuation, AESIs (SAD): No participants | Abdominal pain TEAE, events (SAD 5 mg): 0 | Abdominal pain TEAE, participants (SAD 5 mg): 0 n (%) | Any event TEAE, events (SAD 5 mg): 0 | Any event TEAE, participants (SAD 5 mg): 0 n (%) | Diarrhea TEAE, events (SAD 5 mg): 0 | Diarrhea TEAE, participants (SAD 5 mg): 0 n (%) | Dysgeusia TEAE, events (SAD 5 mg): 0 | Dysgeusia TEAE, participants (SAD 5 mg): 0 n (%) | Gastrointestinal disorders TEAE, events (SAD 5 mg): 0 | Gastrointestinal disorders TEAE, participants (SAD 5 mg): 0 n (%) | Headache TEAE, events (SAD 5 mg): 0 | Headache TEAE, participants (SAD 5 mg): 0 n (%) | Hypoaesthesia oral TEAE, events (SAD 5 mg): 0 | Hypoaesthesia oral TEAE, participants (SAD 5 mg): 0 n (%) | Infections and infestations TEAE, events (SAD 5 mg): 0 | Infections and infestations TEAE, participants (SAD 5 mg): 0 n (%) | Insomnia TEAE, events (SAD 5 mg): 0 | Insomnia TEAE, participants (SAD 5 mg): 0 n (%) | Nasopharyngitis TEAE, events (SAD 5 mg): 0 | Nasopharyngitis TEAE, participants (SAD 5 mg): 0 n (%) | Nervous system disorders TEAE, events (SAD 5 mg): 0 | Nervous system disorders TEAE, participants (SAD 5 mg): 0 n (%) | Psychiatric disorders TEAE, events (SAD 5 mg): 0 | Psychiatric disorders TEAE, participants (SAD 5 mg): 0 n (%) | Rash TEAE, events (SAD 5 mg): 0 | Rash TEAE, participants (SAD 5 mg): 0 n (%) | Skin and subcutaneous tissue disorders TEAE, events (SAD 5 mg): 0 | Skin and subcutaneous tissue disorders TEAE, participants (SAD 5 mg): 0 n (%) | Tooth infection TEAE, events (SAD 5 mg): 0 | Tooth infection TEAE, participants (SAD 5 mg): 0 n (%) | Abdominal pain TEAE, events (SAD 20 mg): 0 | Abdominal pain TEAE, participants (SAD 20 mg): 0 n (%) | Any event TEAE, events (SAD 20 mg): 0 | Any event TEAE, participants (SAD 20 mg): 0 n (%) | Diarrhea TEAE, events (SAD 20 mg): 0 | Diarrhea TEAE, participants (SAD 20 mg): 0 n (%) | Dysgeusia TEAE, events (SAD 20 mg): 0 | Dysgeusia TEAE, participants (SAD 20 mg): 0 n (%) | Gastrointestinal disorders TEAE, events (SAD 20 mg): 0 | Gastrointestinal disorders TEAE, participants (SAD 20 mg): 0 n (%) | Headache TEAE, events (SAD 20 mg): 0 | Headache TEAE, participants (SAD 20 mg): 0 n (%) | Hypoaesthesia oral TEAE, events (SAD 20 mg): 0 | Hypoaesthesia oral TEAE, participants (SAD 20 mg): 0 n (%) | Infections and infestations TEAE, events (SAD 20 mg): 0 | Infections and infestations TEAE, participants (SAD 20 mg): 0 n (%) | Insomnia TEAE, events (SAD 20 mg): 0 | Insomnia TEAE, participants (SAD 20 mg): 0 n (%) | Nasopharyngitis TEAE, events (SAD 20 mg): 0 | Nasopharyngitis TEAE, participants (SAD 20 mg): 0 n (%) | Nervous system disorders TEAE, events (SAD 20 mg): 0 | Nervous system disorders TEAE, participants (SAD 20 mg): 0 n (%) | Psychiatric disorders TEAE, events (SAD 20 mg): 0 | Psychiatric disorders TEAE, participants (SAD 20 mg): 0 n (%) | Rash TEAE, events (SAD 20 mg): 0 | Rash TEAE, participants (SAD 20 mg): 0 n (%) | Skin and subcutaneous tissue disorders TEAE, events (SAD 20 mg): 0 | Skin and subcutaneous tissue disorders TEAE, participants (SAD 20 mg): 0 n (%) | Tooth infection TEAE, events (SAD 20 mg): 0 | Tooth infection TEAE, participants (SAD 20 mg): 0 n (%) | Abdominal pain TEAE, events (SAD 60 mg): 0 | Abdominal pain TEAE, participants (SAD 60 mg): 0 n (%) | Any event TEAE, events (SAD 60 mg): 1 | Any event TEAE, participants (SAD 60 mg): 1 (16.7) n (%) | Diarrhea TEAE, events (SAD 60 mg): 0 | Diarrhea TEAE, participants (SAD 60 mg): 0 n (%) | Dysgeusia TEAE, events (SAD 60 mg): 0 | Dysgeusia TEAE, participants (SAD 60 mg): 0 n (%) | Gastrointestinal disorders TEAE, events (SAD 60 mg): 0 | Gastrointestinal disorders TEAE, participants (SAD 60 mg): 0 n (%) | Headache TEAE, events (SAD 60 mg): 0 | Headache TEAE, participants (SAD 60 mg): 0 n (%) | Hypoaesthesia oral TEAE, events (SAD 60 mg): 0 | Hypoaesthesia oral TEAE, participants (SAD 60 mg): 0 n (%) | Infections and infestations TEAE, events (SAD 60 mg): 1 | Infections and infestations TEAE, participants (SAD 60 mg): 1 (16.7) n (%) | Insomnia TEAE, events (SAD 60 mg): 0 | Insomnia TEAE, participants (SAD 60 mg): 0 n (%) | Nasopharyngitis TEAE, events (SAD 60 mg): 0 | Nasopharyngitis TEAE, participants (SAD 60 mg): 0 n (%) | Nervous system disorders TEAE, events (SAD 60 mg): 0 | Nervous system disorders TEAE, participants (SAD 60 mg): 0 n (%) | Psychiatric disorders TEAE, events (SAD 60 mg): 0 | Psychiatric disorders TEAE, participants (SAD 60 mg): 0 n (%) | Rash TEAE, events (SAD 60 mg): 0 | Rash TEAE, participants (SAD 60 mg): 0 n (%) | Skin and subcutaneous tissue disorders TEAE, events (SAD 60 mg): 0 | Skin and subcutaneous tissue disorders TEAE, participants (SAD 60 mg): 0 n (%) | Tooth infection TEAE, events (SAD 60 mg): 1 | Tooth infection TEAE, participants (SAD 60 mg): 1 (16.7) n (%) | Abdominal pain TEAE, events (SAD 180 mg): 0 | Abdominal pain TEAE, participants (SAD 180 mg): 0 n (%) | Any event TEAE, events (SAD 180 mg): 0 | Any event TEAE, participants (SAD 180 mg): 0 n (%) | Diarrhea TEAE, events (SAD 180 mg): 0 | Diarrhea TEAE, participants (SAD 180 mg): 0 n (%) | Dysgeusia TEAE, events (SAD 180 mg): 0 | Dysgeusia TEAE, participants (SAD 180 mg): 0 n (%) | Gastrointestinal disorders TEAE, events (SAD 180 mg): 0 | Gastrointestinal disorders TEAE, participants (SAD 180 mg): 0 n (%) | Headache TEAE, events (SAD 180 mg): 0 | Headache TEAE, participants (SAD 180 mg): 0 n (%) | Hypoaesthesia oral TEAE, events (SAD 180 mg): 0 | Hypoaesthesia oral TEAE, participants (SAD 180 mg): 0 n (%) | Infections and infestations TEAE, events (SAD 180 mg): 0 | Infections and infestations TEAE, participants (SAD 180 mg): 0 n (%) | Insomnia TEAE, events (SAD 180 mg): 0 | Insomnia TEAE, participants (SAD 180 mg): 0 n (%) | Nasopharyngitis TEAE, events (SAD 180 mg): 0 | Nasopharyngitis TEAE, participants (SAD 180 mg): 0 n (%) | Nervous system disorders TEAE, events (SAD 180 mg): 0 | Nervous system disorders TEAE, participants (SAD 180 mg): 0 n (%) | Psychiatric disorders TEAE, events (SAD 180 mg): 0 | Psychiatric disorders TEAE, participants (SAD 180 mg): 0 n (%) | Rash TEAE, events (SAD 180 mg): 0 | Rash TEAE, participants (SAD 180 mg): 0 n (%) | Skin and subcutaneous tissue disorders TEAE, events (SAD 180 mg): 0 | Skin and subcutaneous tissue disorders TEAE, participants (SAD 180 mg): 0 n (%) | Tooth infection TEAE, events (SAD 180 mg): 0 | Tooth infection TEAE, participants (SAD 180 mg): 0 n (%) | Abdominal pain TEAE, events (SAD 400 mg): 1 | Abdominal pain TEAE, participants (SAD 400 mg): 1 (16.7) n (%) | Any event TEAE, events (SAD 400 mg): 4 | Any event TEAE, participants (SAD 400 mg): 2 (33.3) n (%) | Diarrhea TEAE, events (SAD 400 mg): 0 | Diarrhea TEAE, participants (SAD 400 mg): 0 n (%) | Dysgeusia TEAE, events (SAD 400 mg): 2 | Dysgeusia TEAE, participants (SAD 400 mg): 2 (33.3) n (%) | Gastrointestinal disorders TEAE, events (SAD 400 mg): 1 | Gastrointestinal disorders TEAE, participants (SAD 400 mg): 1 (16.7) n (%) | Headache TEAE, events (SAD 400 mg): 1 | Headache TEAE, participants (SAD 400 mg): 1 (16.7) n (%) | Hypoaesthesia oral TEAE, events (SAD 400 mg): 0 | Hypoaesthesia oral TEAE, participants (SAD 400 mg): 0 n (%) | Infections and infestations TEAE, events (SAD 400 mg): 0 | Infections and infestations TEAE, participants (SAD 400 mg): 0 n (%) | Insomnia TEAE, events (SAD 400 mg): 0 | Insomnia TEAE, participants (SAD 400 mg): 0 n (%) | Nasopharyngitis TEAE, events (SAD 400 mg): 0 | Nasopharyngitis TEAE, participants (SAD 400 mg): 0 n (%) | Nervous system disorders TEAE, events (SAD 400 mg): 3 | Nervous system disorders TEAE, participants (SAD 400 mg): 2 (33.3) n (%) | Psychiatric disorders TEAE, events (SAD 400 mg): 0 | Psychiatric disorders TEAE, participants (SAD 400 mg): 0 n (%) | Rash TEAE, events (SAD 400 mg): 0 | Rash TEAE, participants (SAD 400 mg): 0 n (%) | Skin and subcutaneous tissue disorders TEAE, events (SAD 400 mg): 0 | Skin and subcutaneous tissue disorders TEAE, participants (SAD 400 mg): 0 n (%) | Tooth infection TEAE, events (SAD 400 mg): 0 | Tooth infection TEAE, participants (SAD 400 mg): 0 n (%) | Abdominal pain TEAE, events (SAD 600 mg): 0 | Abdominal pain TEAE, participants (SAD 600 mg): 0 n (%) | Any event TEAE, events (SAD 600 mg): 3 | Any event TEAE, participants (SAD 600 mg): 2 (33.3) n (%) | Diarrhea TEAE, events (SAD 600 mg): 0 | Diarrhea TEAE, participants (SAD 600 mg): 0 n (%) | Dysgeusia TEAE, events (SAD 600 mg): 0 | Dysgeusia TEAE, participants (SAD 600 mg): 0 n (%) | Gastrointestinal disorders TEAE, events (SAD 600 mg): 1 | Gastrointestinal disorders TEAE, participants (SAD 600 mg): 1 (16.7) n (%) | Headache TEAE, events (SAD 600 mg): 0 | Headache TEAE, participants (SAD 600 mg): 0 n (%) | Hypoaesthesia oral TEAE, events (SAD 600 mg): 1 | Hypoaesthesia oral TEAE, participants (SAD 600 mg): 1 (16.7) n (%) | Infections and infestations TEAE, events (SAD 600 mg): 1 | Infections and infestations TEAE, participants (SAD 600 mg): 1 (16.7) n (%) | Insomnia TEAE, events (SAD 600 mg): 1 | Insomnia TEAE, participants (SAD 600 mg): 1 (16.7) n (%) | Nasopharyngitis TEAE, events (SAD 600 mg): 1 | Nasopharyngitis TEAE, participants (SAD 600 mg): 1 (16.7) n (%) | Nervous system disorders TEAE, events (SAD 600 mg): 0 | Nervous system disorders TEAE, participants (SAD 600 mg): 0 n (%) | Psychiatric disorders TEAE, events (SAD 600 mg): 1 | Psychiatric disorders TEAE, participants (SAD 600 mg): 1 (16.7) n (%) | Rash TEAE, events (SAD 600 mg): 0 | Rash TEAE, participants (SAD 600 mg): 0 n (%) | Skin and subcutaneous tissue disorders TEAE, events (SAD 600 mg): 0 | Skin and subcutaneous tissue disorders TEAE, participants (SAD 600 mg): 0 n (%) | Tooth infection TEAE, events (SAD 600 mg): 0 | Tooth infection TEAE, participants (SAD 600 mg): 0 n (%) | participants with at least one TEAE (SAD, all balinatunfib groups (five of 36)): 13.9% | tolerability (all single oral doses (5–600 mg)): well tolerated
